Results on 19 compounds are retold here after PubChem BioAssay.

Activity calls are given as the source filed them.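 Rule for the calls, unless noted: active = viability at or below 30% in both replicate assays; inconclusive = viability at or below 30% in just one of the two assays; inactive = the rest.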

A short description of assay [1]: HUVEC growth inhibition – cell-based, human, primary screen (AID 575).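 Note: 100% = median of untreated cell wells with 0.1% DMSO on each plate.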 To be noted: HUVEC proliferation, CellTiter-Glo luminescence, 72 h; at 10 µM; stronger effect = lower value. In short, it runs like this:
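Assay system: Primary human umbilical vein endothelial cells | Quantity: 1250 cells per well | Medium: Supplemented EBM, 2% fetal bovine serum | Detection: CellTiter-Glo luminescence measuring cellular ATP | Read-out: % viability vs DMSO wells | Plate: Collagen-coated 384-well format | Times: 72 h exposure, 37 °C, 5% CO2, 30 min RT equilibration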

The nature of assay [2]: H69AR cell proliferation blockers – human, duplicate replicates, primary screen (AID 580;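 active = viability at or under a set limit in both replicates, limit being median viability minus 3 SD, cut at about 48% in these data, passing the limit was not always enough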;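 note: 100% = mean luminescence of untreated wells and 0% = no signal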). To be noted: H69AR lung tumor cells viability, ATP luminescence, 72 h; at 10 µM; stronger effect = lower value.
The nature of assay [3]: MRP1 drug-resistance reversers in H69AR cells – cell-based, doxorubicin co-treatment, pilot screen (AID 601;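 active = viability loss from added drug above about 55%, and viability with drug at most 40%, in both replicates, limit read from the data, passing the limit was not always enough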). The conditions noted are these: CellTiter-Glo, 72 h, at 10 µM; for differential viability (reversal): stronger effect = higher value. (ATP-based viability assays read luminescence as a measure of living cells.)
The nature of assay [4]: yeast transport mutant growth inhibition pilot in 384-well plates, post-Golgi transport modulator project (AID 636; in the data active = inhibition above about 31%). To be noted: absorbance 615 nm, about 18 h, stronger effect = higher value.
Assay [5] in a line: growth suppression of yeast trafficking mutant, preliminary HTS, modulators of trafficking downstream of Golgi apparatus project, 1536-format plate, OD 615 nm (AID 637; in the data active = inhibition above about 30%). To be noted: yeast transport mutant growth, absorbance 615 nm, 18 h; stronger effect = higher value.
Setting [6] is: H69AR cells + 2 uM doxorubicin, measured here: viability with 2 uM doxorubicin, stronger effect = lower value.
Where [7] appears, read: H69AR cells, compound alone cytotoxicity.

Regarding `CN(CC(=O)O)S(=O)(=O)c1cc(Cl)ccc1Cl`, the viability (commonly a read-out of living cells in per cent, often relative to untreated cells) was 112% (inactive) in assay [1], 96.8% (inactive) in assay [2], 84.6% in assay [3] (setting [6]) and 96.8% in assay [3] (setting [7]). The differential viability (reversal) in assay [3] (H69AR cells + 2 uM doxorubicin) is 12.2% (inactive). The inhibition (commonly the relative decrease from the control value, in per cent) in assay [4] is -2.53% (inactive); in assay [5] it was -5.24% (inactive).

As for `Cn1c(=O)c2c(nc(SCC(=O)NCc3ccc4c(c3)OCO4)n2Cc2ccccc2)n(C)c1=O`, the viability in assay [1] was 93.4% (inactive); in assay [2], 92.6% (inactive); in assay [3] (setting [6]), 99.7%; in assay [3] (setting [7]), 92.6%. The differential viability (reversal) in assay [3] (H69AR cells + 2 uM doxorubicin) is -7.06% (inactive). The inhibition is 0.26% (inactive) in assay [4] and -4.13% (inactive) in assay [5].

Consider `Cc1ccc(Cn2ccc(NC(=O)c3noc4c3CCCC4)n2)cc1`, for which the viability in assay [1] was 101% (inactive); in assay [2], 112% (inactive); in assay [3] (setting [6]), 88.6%; in assay [3] (setting [7]), 112%. Moreover, the differential viability (reversal) in assay [3] (H69AR cells + 2 uM doxorubicin) was 23.6% (inactive). In addition, the figures for the inhibition in assay [4] and in assay [5] were -3.25% (inactive) and 2.86% (inactive), respectively.

`O=C(CSc1nc2c(sc3ccccc32)c(=O)n1Cc1ccco1)NCC1CCCO1` (stereo not drawn): the viability was 78.8% (inactive) in assay [1], 81.2% (inactive) in assay [2], 85.8% in assay [3] (setting [6]) and 81.2% in assay [3] (setting [7]). For the same compound, in assay [3] (H69AR cells + 2 uM doxorubicin), the differential viability (reversal) was -4.63% (inactive). Moreover, the inhibition in assay [4] is -1.17% (inactive); in assay [5] it was 5.71% (inactive).

Take `COC(=O)c1sccc1NC(=O)c1ccncc1`: the viability in assay [1] was 115% (inactive); in assay [2], 86.4% (inactive); in assay [3] (setting [6]) it was 77.5%; in assay [3] (setting [7]) it was 86.4%. For the same compound, in assay [3] (H69AR cells + 2 uM doxorubicin), the differential viability (reversal) is 8.91% (inactive). Also, the values for the inhibition in assay [4] and in assay [5] were -3.95% (inactive) and 5.56% (inactive), respectively.

With `CCOC(=O)c1c(C)oc2ccc(O)c(CN(C)C)c12`, the viability is 77.4% (inactive) in assay [1], 87.3% (inactive) in assay [2], 83.7% in assay [3] (setting [6]) and 87.3% in assay [3] (setting [7]). The differential viability (reversal) in assay [3] (H69AR cells + 2 uM doxorubicin) is 3.6% (inactive). In addition, the inhibition was -6.1% (inactive) in assay [4] and 2.22% (inactive) in assay [5].

For `Cc1cccc(NC(=O)CCn2ccnc2C)c1`, the viability in assay [1] was 98.8% (inactive); in assay [2], 92.3% (inactive); in assay [3] (setting [6]) it was 88.4%; in assay [3] (setting [7]), 92.3%. For the same compound, the differential viability (reversal) in assay [3] (H69AR cells + 2 uM doxorubicin) was 3.98% (inactive). Also, the results for the inhibition in assay [4] and in assay [5] were -1.95% (inactive) and 0.79% (inactive), respectively.

`Cc1ccc(O)c(C(=O)c2cc(C#N)c(=O)n(CC3CCCO3)c2)c1` (stereo not drawn): the viability in assay [1] is 93.2% (inactive); in assay [2], 89.7% (inactive); in assay [3] (setting [6]), 92.6%; in assay [3] (setting [7]), 89.7%. Also, in assay [3] (H69AR cells + 2 uM doxorubicin), the differential viability (reversal) was -2.82% (inactive). The figures for the inhibition in assay [4] and in assay [5] were -1.3% (inactive) and 0.16% (inactive), respectively.

For `COC(=O)c1[nH]c2c(c1C)C(=O)CC(c1cccs1)C2` (stereo not drawn), the viability in assay [1] is 44.9% (inactive); in assay [2], 36.7% (active); in assay [3] (setting [6]), 76%; in assay [3] (setting [7]) it was 36.7%. Also, the differential viability (reversal) in assay [3] (H69AR cells + 2 uM doxorubicin) was -39.3% (inactive). For the same compound, the values for the inhibition in assay [4] and in assay [5] were -6.05% (inactive) and 4.13% (inactive), respectively.

Take `CC(=O)CC(=O)Nc1ccccc1NC(C)=O`: the viability in assay [1] is 105% (inactive); in assay [2], 101% (inactive); in assay [3] (setting [6]) it was 93.2%; in assay [3] (setting [7]), 101%. The differential viability (reversal) in assay [3] (H69AR cells + 2 uM doxorubicin) is 8.12% (inactive). Also, the inhibition is -2.86% (inactive) in assay [4] and 1.43% (inactive) in assay [5].

Turning to `CC(=O)Nc1ccc(NC(=O)c2ccccc2N(C)S(C)(=O)=O)cc1`, the viability in assay [1] is 101% (inactive); in assay [2], 94.9% (inactive); in assay [3] (setting [6]), 91.7%; in assay [3] (setting [7]) it was 94.9%. In assay [3] (H69AR cells + 2 uM doxorubicin), the differential viability (reversal) was 3.22% (inactive). Besides, the results for the inhibition in assay [4] and in assay [5] were -6.71% (inactive) and -0.79% (inactive), respectively.

In the case of `COc1ccc2c(c1)CCc1c(C(=O)N3CC4(C)CC3CC(C)(C)C4)noc1-2` (stereo not drawn), the viability was 52.3% (inactive) in assay [1], 75.1% (inactive) in assay [2], 74.3% in assay [3] (setting [6]) and 75.1% in assay [3] (setting [7]). In assay [3] (H69AR cells + 2 uM doxorubicin), the differential viability (reversal) is 0.855% (inactive). In addition, the inhibition in assay [4] was -2.34% (inactive); in assay [5], -3.02% (inactive).

Take `O=C(Oc1ccccc1)c1cccc(COC(=O)c2cnccn2)c1`: the viability was 84.9% (inactive) in assay [1], 103% (inactive) in assay [2], 88.4% in assay [3] (setting [6]) and 103% in assay [3] (setting [7]). Also, in assay [3] (H69AR cells + 2 uM doxorubicin), the differential viability (reversal) is 14.2% (inactive). Further, the inhibition in assay [4] was -6.13% (inactive); in assay [5], 4.13% (inactive).

For the compound `CCOC(=O)C1CCCN(S(=O)(=O)c2cccs2)C1` (stereo not drawn), the viability was 110% (inactive) in assay [1], 109% (inactive) in assay [2], 96.7% in assay [3] (setting [6]) and 109% in assay [3] (setting [7]). Also, the differential viability (reversal) in assay [3] (H69AR cells + 2 uM doxorubicin) is 12.7% (inactive). Besides, the inhibition is 0.66% (inactive) in assay [4] and -6.03% (inactive) in assay [5].

As to `O=C(c1cccnc1)N1CCN(Cc2ccc3c(c2)OCO3)CC1`, the viability in assay [1] was 89.6% (inactive); in assay [2] it was 95.8% (inactive); in assay [3] (setting [6]) it was 81.4%; in assay [3] (setting [7]), 95.8%. For the same compound, the differential viability (reversal) in assay [3] (H69AR cells + 2 uM doxorubicin) is 14.4% (inactive). Also, the inhibition was -7.73% (inactive) in assay [4] and 1.75% (inactive) in assay [5].

For `CSc1ccccc1NS(=O)(=O)c1ccccc1`, the viability in assay [1] is 101% (inactive); in assay [2], 102% (inactive); in assay [3] (setting [6]), 90.8%; in assay [3] (setting [7]), 102%. Besides, the differential viability (reversal) in assay [3] (H69AR cells + 2 uM doxorubicin) was 10.8% (inactive). Besides, the inhibition in assay [4] was -4.61% (inactive); in assay [5], 0% (inactive).

For the compound `Cn1c(SCC(=O)Nc2cccc3ccccc23)nc(O)cc1=O`, the viability in assay [1] is 88.3% (inactive); in assay [2] it was 89.7% (inactive); in assay [3] (setting [6]) it was 95.4%; in assay [3] (setting [7]) it was 89.7%. Also, in assay [3] (H69AR cells + 2 uM doxorubicin), the differential viability (reversal) was -5.66% (inactive). In addition, the inhibition in assay [4] was -4.67% (inactive); in assay [5] it was -0.79% (inactive).

Turning to `CC(C)C(c1nnnn1C1CCCC1)N1CCCc2ccccc21` (stereo not drawn), the viability in assay [1] is 80.3% (inactive); in assay [2], 84.5% (inactive); in assay [3] (setting [6]), 91.2%; in assay [3] (setting [7]), 84.5%. Also, the differential viability (reversal) in assay [3] (H69AR cells + 2 uM doxorubicin) was -6.77% (inactive). Also, the results for the inhibition in assay [4] and in assay [5] were 1.33% (inactive) and -3.65% (inactive), respectively.

In the case of `CCOC(=O)CSC1=C(C#N)C(c2ccc(C)cc2)C(C(=O)OC)C(=O)N1` (stereo not drawn), the viability in assay [1] was 81.7% (inactive); in assay [2] it was 91.1% (inactive); in assay [3] (setting [6]) it was 89.6%; in assay [3] (setting [7]) it was 91.1%. In addition, the differential viability (reversal) in assay [3] (H69AR cells + 2 uM doxorubicin) is 1.55% (inactive). Further, the results for the inhibition in assay [4] and in assay [5] were -1.2% (inactive) and -5.56% (inactive), respectively.
